Counter-ions that a name gives are not always drawn.
Columns and labels:
Format in all cases: in vivo
male Sprague Dawley rats = assay: SNL-induced tactile allodynia, von Frey; conditions: i.v.
Procedure, shortened: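 Male Sprague Dawley rats (250–350g) were tested 7 days after SNL surgery, with a fresh baseline taken before dosing. Test compound, comparator or saline followed that baseline. Von Frey up-down method: start at 2 g, each filament applied once for 5 sec, 1 min between stimuli. Positive response was rapid left hind paw withdrawal or licking. Testing ran at 15–180 min post-dose, or until post-SNL baseline.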

male CD-1 mice [1] = assay: CFA-induced tactile allodynia, von Frey; conditions: i.v.
male CD-1 mice [2] = assay: Warm-water tail-withdrawal assay of acute thermal nociception, i.v.
male CD-1 mice [3] = assay: Warm-water tail-withdrawal assay of acute thermal nociception, p.o.
male CD-1 mice [4] = assay: Antagonist; conditions: naltrindole 10 mg/kg s.c., -10 min, DPDPE 30 nmol i.c.v.

**Q.** With NCC1(CC(=O)O)CCCCC1 [gabapentin] as the molecule, how does the “time of peak effects” value (male Sprague Dawley rats; SNL model, rats (discussion)) read?
**A.** ~ 90 min

**Q.** And the “Area under the Curve (duration of effect, peak dose)” value (male Sprague Dawley rats; rats, 7 days after SNL, BBI-11008 18 mg/kg, gabapentin 56 mg/kg)?
**A.** 130.2

**Q.** How did the “duration of peak effect” value (male CD-1 mice [1]; CFA model, mice (discussion)) turn out when CN1CC[C@]23c4c5ccc(O)c4O[C@H]2[C@@H](O)C=C[C@H]3[C@H]1C5 [morphine, Morphine sulfate] was run?
**A.** 30 to 45 min

**Q.** And the “time of peak effects, reversal of tactile allodynia” value (male CD-1 mice [1]; mice, 24 hr after CFA, BBI-11008 10-32 mg/kg, morphine 1-3.2 mg/kg)?
**A.** 15 to 30 min

**Q.** And the “Area under the Curve (duration of effect, peak dose)” value (male CD-1 mice [1]; mice, BBI-11008 32 mg/kg, morphine 3.2 mg/kg, withdrawal threshold vs time)?
**A.** 12.85

**Q.** What about the “duration of peak antinociception” value (male CD-1 mice [2]; BBI-11008 3.2-100 mg/kg, morphine 1-10 mg/kg) of the same molecule?
**A.** ~ 60 min

**Q.** What about the “duration of peak effect” value (male CD-1 mice [2]; tail withdrawal (discussion)) of the same molecule?
**A.** ~ 1 hr

**Q.** What about the “overall duration of effect” value (male CD-1 mice [2]; within the dose ranges tested) of the same molecule?
**A.** ~ 120 min

**Q.** And the “duration of peak effect” value (male CD-1 mice [3]; tail withdrawal (discussion))?
**A.** ~ 2 hr

**Q.** What about the “overall duration of effect” value (male CD-1 mice [3]; within the dose ranges tested) of the same molecule?
**A.** ~ 180 min

**Q.** For [D-Pen^2,D-Pen^5]enkephalin [DPDPE], which “effect of NTI pretreatment on antinociceptive effects” value (male CD-1 mice [4]) is on record?
**A.** fully blocked

— article PMC8106974 (Psychopharmacology, 2020)
